Assay results: paper PMC11474258 (RSC Advances, 2024)
In brackets after ≈: the same amount, converted by molar mass.

Experiments:
[1] = tested on: A549 cells; assay: MTT cell viability assay; type: cell-based; details: 18 h, triplicates, CX4 alone up to 200 μM
Method in brief: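 A549 cells were grown in DMEM/F12 with 10% heat-inactivated FBS and 1% penicillin/streptomycin at 37 °C, 5% CO2. They were seeded at 1×10^4 cells/well and exposed in triplicate for 18 h to a range of test compound concentrations, alone or complexed with peptide. CX4 was at most 4 mM in complexes. MTT absorbance was read at 570 nm and reported as mean ± standard error, with Tukey test (P < 0.05).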

[2] = concentrations up to 5 mM; cited from earlier work
[3] = cited from earlier work
[4] = Solubility of curcumin; type: physicochemical; details: in the presence of FAM-Y4R4; absorption peak at 425 nm, curcumin standard curve
[5] = Overall binding constant of curcumin; details: average of fluorescence (tyrosine) and UV-vis (phenol) titration
[6] = UV-vis titration of curcumin with phenol; type: binding; details: isotherm at 430 nm, 1:1 model, non-linear regression
Method in brief: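 Curcumin was spectroscopically titrated with phenol, which stands in for the tyrosine side chain. The binding isotherm was plotted from absorbance at 430 nm. Ka was fitted by nonlinear regression to a one-host-to-one-guest binding model.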

[7] = Spectral titration of phenol with guanidine HCl; details: calculated from the binding isotherm of phenol with guanidine HCl

SMILES: O=S(=O)(O)c1cc2c(O)c(c1)Cc1cc(S(=O)(=O)O)cc(c1O)Cc1cc(S(=O)(=O)O)cc(c1O)Cc1cc(S(=O)(=O)O)cc(c1O)C2 [CX4, p-sulfonatocalix[4]arene]
- maximum decrease in cell viability [1]: ≤ 22%
- hemolytic toxicity [2]: no hemolytic toxicity

SMILES: COc1cc(/C=C/C(=O)CC(=O)/C=C/c2ccc(O)c(OC)c2)ccc1O [curcumin]
- solubility in water [3]: 0.03 µM (≈ 0.0111 µg/mL)
- solubility of curcumin when bound to the tyrosines of FAM-Y4R4 [4]: 0.4 µM
- overall binding constant Ka (average of the two values) [5]: 2.38e+06 M⁻¹
- Ka of curcumin to phenol [6]: 4.6e+06 M⁻¹

SMILES: Cl.N=C(N)N [guanidine HCl]
- binding energy [7]: 34 kJ/mol
